Screening results deposited in PubChem by Johns Hopkins Ion Channel Center.
The list is not random: actives were taken first. Their share in the collection is about 3.5%.
MrgX1 antagonist – human MrgX1 receptor antagonism, primary screen | B-score at 10 µM | MRGX1-HEK293 calcium flux, Fluo-4, BAM8-22 antagonism; active compounds read low | actives 1.3% (n = 310,000);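 active = calcium-response B-score plate-corrected more than 3 library SD below zero, starting fluorescence within 5 deviations, no agonist response on first addition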;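 note: peak minus trough fluorescence over baseline after final BAM8-22 challenge near maximal dose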
Target sequence (Q96LB2 whole entry, looked up): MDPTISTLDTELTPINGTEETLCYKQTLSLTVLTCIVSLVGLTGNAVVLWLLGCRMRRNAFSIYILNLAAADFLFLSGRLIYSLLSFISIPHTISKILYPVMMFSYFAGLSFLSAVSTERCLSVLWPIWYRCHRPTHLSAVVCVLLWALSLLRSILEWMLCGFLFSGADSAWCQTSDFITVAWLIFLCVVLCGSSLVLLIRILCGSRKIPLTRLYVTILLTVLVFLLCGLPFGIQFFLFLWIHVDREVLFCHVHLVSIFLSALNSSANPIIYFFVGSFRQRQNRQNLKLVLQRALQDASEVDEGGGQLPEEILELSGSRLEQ
RGS4 pot – potentiators or activators of RGS4; HEK293 M3R/inducible RGS4, carbachol calcium flux Fluo4; active compounds read low; B-score at 10 µM; actives 0.92% (n = 310,000);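 active = B-score of the integrated calcium signal more than 4 SD below the library mean, with starting fluorescence not abnormally high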;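 note: negative B-score means reduced calcium response which marks RGS4 activation or potentiation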
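Assay system: Inducible-RGS4 HEK293 cells carrying M3 receptor | Schedule: Compound preincubation 20 min at room temperature before agonist | Signal: Kinetic calcium fluorescence imaging with Fluo4-AM dye, 2 µM | Read-out basis: B score from integrated fluorescence ratio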
RGS4 inh – inhibitors of human RGS4; P49798; HEK293 M3R/RGS4 inducible, Fluo-4 calcium flux; active compounds read high; triggered by carbachol at its EC20; B-score at 10 µM; actives 0.45% (n = 310,000);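 active = B-score, a plate-corrected calcium signal, over three deviations above library mean, with baseline fluorescence within five deviations of library mean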;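 note: RGS4 expression induced by doxycycline in cells with stable M3 receptor; B-score is computed from the integrated fluorescence ratio over baseline after carbachol; higher B-score means a larger calcium signal and so more RGS4 inhibition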
MrgX1 allo act – human MrgX1 positive allosteric modulation, primary screen | AID 588675 | B-score at 10 µM | MrgX1-HEK293, Fluo-4 calcium flux, FDSS; active compounds read high | actives 0.63% (n = 310,000);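 active = plate-corrected calcium response at least 3 library SD above typical, normal starting fluorescence, not activating the receptor alone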;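 note: compound read alongside a low EC10 to EC30 dose of BAM8-22 agonist; peak minus trough fluorescence over baseline measured at the second addition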
MrgX1 ag – activates human MrgX1 receptor signaling | Q96LB2 | AID 588627 | actives 0.44% (n = 310,000) | B-score at 10 µM | MrgX1-HEK293 cells, Fluo-4 calcium fluorescence, agonist mode; active compounds read high;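 active = calcium response B-score plate-corrected fluorescence ratio at least 3 library SD, with starting fluorescence B-score inside 5 SD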
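Material: HEK293 cells stably expressing human MrgX1 receptor | Quantity: 15,000 cells per well | Times: Cells plated overnight, dye loaded 0.5 h 37 °C, 0.5 h room temperature | Measured by: Kinetic Fluo-4 NW fluorescence of intracellular calcium | Control set: Positive and negative controls per plate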
MrgX1 ant reconf – confirmation of human MrgX1 receptor antagonists; actives 19% (n = 2,300); remaining BAM8-22 calcium response % of control (active compounds read low), % at 10 µM; AID 602420; shares compounds with MrgX1 antagonist; MrgX1-HEK293, BAM8-22 calcium flux, Fluo-4; active compounds read low;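 active = remaining agonist calcium response no higher than 100% minus 3 SD of agonist-only control wells, with starting fluorescence near control levels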;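 note: agonist BAM8-22 given at a near maximal EC90 to ECmax level; peak minus minimum fluorescence divided by baseline after agonist addition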
HEK293 Ca flux – counter-screen for MrgX1 antagonists: effect in parental HEK293 cells. shares compounds with MrgX1 antagonist. Fluo-4 calcium fluorescence, FDSS. fluorescence ratio F(max-min)/F0 at 10 µM. actives 2% (n = 4,000). AID 624111;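 active = duplicate-averaged calcium fluorescence ratio at least three times the standard deviation of buffer wells, a nonspecific response in parental cells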
HEK293 Ca counter – activity in parental HEK293 cells without MrgX1. shares compounds with MrgX1 antagonist. parental HEK293 calcium flux, Fluo-4 fluorescence ratio; active compounds read high. fluorescence ratio F(max-min)/F0 at 10 µM. actives 0.4% (n = 4,000). AID 624114;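 active = calcium fluorescence ratio, averaged over duplicates, at least 3 SD of the buffer-well ratio, meaning a nonspecific response in receptor-free cells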;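 note: untransfected parental HEK293 lacking MrgX1 used as counterscreen for MrgX1 allosteric activators; fluorescence change taken during the second addition on a kinetic imager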
HEK293 Ca cntr2 – MrgX1 activator counter-screen hit in parental HEK293 cells; Fluo-4 calcium fluorescence (FDSS); active compounds read high; fluorescence ratio F(max-min)/F0 at 10 µM; actives 8.7% (n = 4,000); shares compounds with MrgX1 antagonist;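 active = calcium fluorescence ratio at least three times the spread of buffer wells, meaning a non-specific response in parental cells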
The depositor's hits bear a star; i = inactive; · = no result given.

SMILES	MrgX1 antagonist	RGS4 pot	RGS4 inh	MrgX1 allo act	MrgX1 ag	MrgX1 ant reconf	HEK293 Ca flux	HEK293 Ca counter	HEK293 Ca cntr2
CC1CN(C/C(=N\O)C23CC4CC(CC(C4)C2)C3)CC(C)O1 (stereo not given)	i	i	i	i	i	·	·	·	·
CC(/C=C1\SC(=S)N(NS(=O)(=O)c2ccc(C)cc2)C1=O)=C\c1ccccc1	-14*	-7.3*	i	i	i	i	i	i	47*
Oc1ccc(C(=S)N2CCCCC2)cc1	-4.8*	i	i	i	i	i	i	i	i
COc1ccc(NC(=O)CSc2nnc3c4c(nc(-c5ccccc5)n23)CC(C)(C)OC4)cc1	-7.2*	i	i	i	i	i	i	i	i
O=C(NCc1ccco1)C1CCCN1C(=O)Nc1ccccc1Cl (stereo not given)	-12*	i	i	i	i	i	i	i	i
CN(C)CCCNS(=O)(=O)c1ccc(N2CCC(c3ccc(Cl)cc3)=N2)cc1	-14*	i	i	i	i	60%*	i	i	i
Cc1cc(C2N=C(N)Nc3nc4ccccc4n32)c(C)n1-c1ccccc1Cl (stereo not given)	-5.5*	i	i	i	i	i	i	i	i
Cc1ccc(C(=O)Nc2ccc3c(c2)C(=O)N(C)C3=O)c(C)c1	-6.8*	i	i	i	i	i	i	i	i
COc1ccc(C2=NO[C@@H]3[C@@H]4C[C@@H]([C@H]5C(=O)N(C)C(=O)[C@@H]45)[C@H]23)c(OC)c1	i	i	i	i	i	·	·	·	·
CC(NCc1ccc(S(N)(=O)=O)cc1)C(=O)N1c2ccccc2CC1C (stereo not given)	i	i	i	i	i	·	·	·	·
C=CCSC1=NN2CCS(=O)(=O)N=C2S1	i	i	i	i	i	·	·	·	·
CCOC(=O)c1c(NC(=O)CN2CCOCC2)sc2c1CCCC2=O	i	i	i	i	i	·	·	·	·
COc1ccccc1C(=O)Nc1nnc(-c2ccccc2)s1	i	i	i	i	i	·	·	·	·
CCC(CC)C(=O)Nc1nnc(S(=O)(=O)N2CCCC2)s1	i	i	i	i	i	·	·	·	·
Cc1ccc(-c2cc(C(=O)Nc3ccc(S(=O)(=O)Nc4ncccn4)cc3)c3ccccc3n2)cc1	-5.7*	i	i	i	i	i	i	i	i
CCOC(=O)c1cccc(C(=O)Nc2nc3ccc(OC)cc3s2)n1	-5*	i	i	i	i	i	i	i	i
COCC(C)NC(=O)c1cc(-c2ccc(O)cc2)on1 (stereo not given)	-6*	i	i	i	i	i	i	i	i
CCn1c(SCC(=O)c2ccc3c(c2)OCCO3)nnc1C(C)C	-4.7*	·	·	i	i	i	i	i	i
S=C(NCCc1ccccn1)Nc1cc(Cl)cc(Cl)c1	-4.5*	i	i	i	i	81%*	i	i	i
COc1ccc2[nH]cc(CCNC(=O)COc3ccc4ccc(=O)oc4c3)c2c1	i	i	i	i	i	·	·	·	·
Cc1nc2nc(SCC(=O)NCCCN3CCCC(C)C3)nn2c(C)c1Cc1ccccc1Cl (stereo not given)	i	i	i	i	i	·	·	·	·
Cc1cc(=O)[nH]c(Nc2ccc(N(C)C)cc2)n1	i	i	i	i	i	·	·	·	·
